Measurements from article PMC3346673 (Toxicological and environmental chemistry, 2012).

Columns and labels:
[1] = test system: Salmonella typhimurium strains TA1537, TA98, TA100, and TA1535; experiment: Ames test for mutagenic activity; assay type: cell-based; settings: reversion of mutations in the histidine operon
[2] = test system: rats injected with lethal doses of mercury chloride; experiment: Survival of young rats after lethal doses of mercury chloride; assay type: in vivo, rat (Sprague-Dawley)
Summary of the method: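 Thirty-six young male Sprague-Dawley rats (225–245 g) were split into three groups of 12. They received HgCl2 sc under the right abdominal skin at 1.0, 2.0 or 14 mg kg−1. Six per group then got test compound sc on the left side 20–25 min later in isotonic 25% DMSO:75% PBS: 528 micromoles for the two lower doses, 880 micromoles for the top dose.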

rats = experiment: 28 day repeated oral dose toxicity study with clinical chemistry and hematology; assay type: in vivo, rat (Wistar); settings: for Ca^2+ / Cl^− / HCT / HGB / K^+ / Mg^2+ / Na^+ / Phosphorus / RBC: mean
Summary of the method: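 Male and female Wistar rats, 10 of each sex per group, gavaged daily for 28 days with the test compound suspended in corn oil at 0, 0.1, 0.5 or 1.0 g kg−1 body weight day−1.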

Endotoxin activity = settings: 1 mg mL^−1, tested undiluted to 1:512 dilution
[3] = 0.1, 0.5 and 1.0 g kg^−1 day^−1 gavage, 28 days
[4] = females, 100 mg kg^−1, end of 28 day daily dosing
[5] = females, 500 mg kg^−1, end of 28 day daily dosing
[6] = females, 1000 mg kg^−1, end of 28 day daily dosing
[7] = males, 100 mg kg^−1, end of 28 day daily dosing
[8] = males, 500 mg kg^−1, end of 28 day daily dosing
[9] = males, 1000 mg kg^−1, end of 28 day daily dosing

O=C(NCCS)c1cccc(C(=O)NCCS)c1 [NBMI, N,N′-bis(2-mercaptoethyl)isophthalamide]
mutagenicity, Ames analysis [1]: non-mutagenic | PERCENT SURVIVAL ([2]; HgCl2 1 mg kg^−1 sc, NBMI 528 micromoles (150 mg) kg^−1 sc, 0 hrs): 100% | PERCENT SURVIVAL ([2]; HgCl2 1 mg kg^−1 sc, NBMI 528 micromoles (150 mg) kg^−1 sc, 6 hrs): 100% | PERCENT SURVIVAL ([2]; HgCl2 1 mg kg^−1 sc, NBMI 528 micromoles (150 mg) kg^−1 sc, 12 hrs): 100% | PERCENT SURVIVAL ([2]; HgCl2 1 mg kg^−1 sc, NBMI 528 micromoles (150 mg) kg^−1 sc, 24 hrs): 100% | PERCENT SURVIVAL ([2]; HgCl2 1 mg kg^−1 sc, NBMI 528 micromoles (150 mg) kg^−1 sc, 48 hrs): 100% | PERCENT SURVIVAL ([2]; HgCl2 1 mg kg^−1 sc, NBMI 528 micromoles (150 mg) kg^−1 sc, 72 hrs): 100% | PERCENT SURVIVAL ([2]; HgCl2 2 mg kg^−1 sc, NBMI 528 micromoles (150 mg) kg^−1 sc, 0 hrs): 100% | PERCENT SURVIVAL ([2]; HgCl2 2 mg kg^−1 sc, NBMI 528 micromoles (150 mg) kg^−1 sc, 6 hrs): 100% | PERCENT SURVIVAL ([2]; HgCl2 2 mg kg^−1 sc, NBMI 528 micromoles (150 mg) kg^−1 sc, 12 hrs): 100% | PERCENT SURVIVAL ([2]; HgCl2 2 mg kg^−1 sc, NBMI 528 micromoles (150 mg) kg^−1 sc, 24 hrs): 100% | PERCENT SURVIVAL ([2]; HgCl2 2 mg kg^−1 sc, NBMI 528 micromoles (150 mg) kg^−1 sc, 48 hrs): 100% | PERCENT SURVIVAL ([2]; HgCl2 2 mg kg^−1 sc, NBMI 528 micromoles (150 mg) kg^−1 sc, 72 hrs): 100% | PERCENT SURVIVAL ([2]; HgCl2 14 mg kg^−1 sc, NBMI 880 micromoles (250 mg) kg^−1 sc, 0 hrs): 100% | PERCENT SURVIVAL ([2]; HgCl2 14 mg kg^−1 sc, NBMI 880 micromoles (250 mg) kg^−1 sc, 6 hrs): 100% | PERCENT SURVIVAL ([2]; HgCl2 14 mg kg^−1 sc, NBMI 880 micromoles (250 mg) kg^−1 sc, 12 hrs): 100% | PERCENT SURVIVAL ([2]; HgCl2 14 mg kg^−1 sc, NBMI 880 micromoles (250 mg) kg^−1 sc, 24 hrs): 100% | PERCENT SURVIVAL ([2]; HgCl2 14 mg kg^−1 sc, NBMI 880 micromoles (250 mg) kg^−1 sc, 48 hrs): 67% | PERCENT SURVIVAL ([2]; HgCl2 14 mg kg^−1 sc, NBMI 880 micromoles (250 mg) kg^−1 sc, 72 hrs): 67% | condition of the surviving rats on long term observation ([2]; surviving 16 rats from all groups observed for three months): No adverse effects were noted | deaths and clinical signs (rats; [3]): No deaths or abnormal weight loss, ataxia, loss of appetite | microscopic and histological analysis of organs (rats; [3]): None of their organs displayed changes indicating toxic effects | spleen finding (rats; [3]): mild to moderate B-cell proliferation | Ca^2+ (rats; [4]): 10.78 mg/dL | Cl^− (rats; [4]): 103 meq L^−1 | HCT (rats; [4]): 43.7% | HGB (rats; [4]): 15.2 gm DL^−1 | K^+ (rats; [4]): 4.81 meq L^−1 | Mg^2+ (rats; [4]): 2.64 meq L^−1 | Na^+ (rats; [4]): 142 meq L^−1 | Phosphorus (rats; [4]): 7.82 mg/dL | RBC (rats; [4]): 8.0 mill UL^−1 | Ca^2+ (rats; [5]): 10.89 mg/dL | Cl^− (rats; [5]): 105 meq L^−1 | HCT (rats; [5]): 42% | HGB (rats; [5]): 15 gm DL^−1 | K^+ (rats; [5]): 5.08 meq L^−1 | Mg^2+ (rats; [5]): 2.72 meq L^−1 | Na^+ (rats; [5]): 143 meq L^−1 | Phosphorus (rats; [5]): 8.15 mg/dL | RBC (rats; [5]): 8.0 mill UL^−1 | Ca^2+ (rats; [6]): 10.84 mg/dL | Cl^− (rats; [6]): 105 meq L^−1 | HCT (rats; [6]): 40% | HGB (rats; [6]): 14 gm DL^−1 | K^+ (rats; [6]): 4.89 meq L^−1 | Mg^2+ (rats; [6]): 2.82 meq L^−1 | Na^+ (rats; [6]): 144 meq L^−1 | Phosphorus (rats; [6]): 8.49 mg/dL | RBC (rats; [6]): 7.6 mill UL^−1 | Ca^2+ (rats; [7]): 10.64 mg/dL | Cl^− (rats; [7]): 105 meq L^−1 | HCT (rats; [7]): 46.2% | HGB (rats; [7]): 15.6 gm DL^−1 | K^+ (rats; [7]): 4.83 meq L^−1 | Mg^2+ (rats; [7]): 2.58 meq L^−1 | Na^+ (rats; [7]): 143 meq L^−1 | Phosphorus (rats; [7]): 8.23 mg/dL | RBC (rats; [7]): 8.7 mill UL^−1 | Ca^2+ (rats; [8]): 10.6 mg/dL | Cl^− (rats; [8]): 104 meq L^−1 | HCT (rats; [8]): 45.1% | HGB (rats; [8]): 15.2 gm DL^−1 | K^+ (rats; [8]): 5.03 meq L^−1 | Mg^2+ (rats; [8]): 2.62 meq L^−1 | Na^+ (rats; [8]): 144 meq L^−1 | Phosphorus (rats; [8]): 8.42 mg/dL | RBC (rats; [8]): 8.3 mill UL^−1 | Ca^2+ (rats; [9]): 10.53 mg/dL | Cl^− (rats; [9]): 106 meq L^−1 | HCT (rats; [9]): 45.5% | HGB (rats; [9]): 15.5 gm DL^−1 | K^+ (rats; [9]): 5.15 meq L^−1 | Mg^2+ (rats; [9]): 2.56 meq L^−1 | Na^+ (rats; [9]): 143 meq L^−1 | Phosphorus (rats; [9]): 8.84 mg/dL | RBC (rats; [9]): 8.5 mill UL^−1 | endotoxin content (Endotoxin activity): less than one
